Results taken from ChEMBL document CHEMBL5661979, “Pharmacological inhibition of BMK1 suppresses tumor growth through promyelocytic leukemia protein” (Cancer Cell, 2010).

Columns and labels:
[1] = biological target: c-Jun N-terminal kinase, JNK (Homo sapiens, UniProt P45983+P53779+P45984); test: Inhibition of JNK1/JNK2/JNK3 in human HeLa cells lysate pre incubated for 15 mins followed by ATP acyl phosphate probe addition and measured after 10 mins by LC-MS/MS analysis; assay type: subcellular
[2] = biological target: Serine/threonine-protein kinase 10 (Homo sapiens, UniProt O94804); test: Inhibition of LOK in human HeLa cells lysate pre incubated for 15 mins followed by ATP acyl phosphate probe addition and measured after 10 mins by LC-MS/MS analysis; assay type: subcellular
[3] = biological target: Ribosomal protein S6 kinase beta-2 (Homo sapiens, UniProt Q9UBS0); test: Inhibition of P70S6KB in human HeLa cells lysate pre incubated for 15 mins followed by ATP acyl phosphate probe addition and measured after 10 mins by LC-MS/MS analysis; assay type: subcellular
[4] = biological target: Peripheral plasma membrane protein CASK (Homo sapiens, UniProt O14936); test: Inhibition of CASK in human HeLa cells lysate pre incubated for 15 mins followed by ADP acyl phosphate probe addition and measured after 10 mins by LC-MS/MS analysis; assay type: subcellular
How it was run: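 KiNativ profiling in HeLa lysate (5 mg/mL total protein). Lysate incubated 15 min with inhibitor at 50, 10, 2, 0.8 or 0 μM. ATP or ADP acylphosphate probe then added (5 μM final) and reacted 10 min. Reaction stopped with urea and analysed by targeted MS, using up to four fragment ions per kinase peptide-probe conjugate. % inhibition taken against untreated lysate. Run in duplicate.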

[5] = Inhibition of CK1g1/g2/g3 in human HeLa cells lysate pre incubated for 15 mins followed by ADP acyl phosphate probe addition and measured after 10 mins by LC-MS/MS analysis; assay type: subcellular
[6] = biological target: Glycogen synthase kinase-3 beta (Homo sapiens, UniProt P49841); test: Inhibition of GSK3B isoform 2 in human HeLa cells lysate pre incubated for 15 mins followed by ADP acyl phosphate probe addition and measured after 10 mins by LC-MS/MS analysis; assay type: subcellular
[7] = biological target: Insulin-like growth factor 1 receptor (Homo sapiens, UniProt P08069); test: Inhibition of IGF1R in human HeLa cells lysate pre incubated for 15 mins followed by ADP acyl phosphate probe addition and measured after 10 mins by LC-MS/MS analysis; assay type: subcellular
[8] = biological target: Protein kinase C zeta type (Homo sapiens, UniProt Q05513); test: Inhibition of PKCzeta in human HeLa cells lysate pre incubated for 15 mins followed by ADP acyl phosphate probe addition and measured after 10 mins by LC-MS/MS analysis; assay type: subcellular
[9] = biological target: STE20-related kinase adapter protein beta (Homo sapiens, UniProt Q9C0K7); test: Inhibition of ALS2CR2 in human HeLa cells lysate pre incubated for 15 mins followed by ADP acyl phosphate probe addition and measured after 10 mins by LC-MS/MS analysis; assay type: subcellular
How it was run: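 HeLa cell lysates (5 mg/mL total protein) were preincubated with inhibitor at 0, 0.8, 2, 10 or 50 μM for 15 min. ATP or ADP acylphosphate probe was then added (5 μM final) for 10 min, and reactions were stopped with urea. Up to four fragment ions per kinase probe-peptide were quantified by targeted MS. % inhibition was taken relative to untreated lysate. Run in duplicate.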

[10] = Inhibition of PCTAIRE2/ICK in human HeLa cells lysate at 10 uM pre incubated for 15 mins followed by ADP acyl phosphate probe addition and measured after 10 mins by LC-MS/MS analysis relative to control; conditions: 25 min, condition cancer
[11] = Inhibition of MSK1/2 in human HeLa cells lysate at 2 uM pre incubated for 15 mins followed by ADP acyl phosphate probe addition and measured after 10 mins by LC-MS/MS analysis relative to control; conditions: 25 min, condition cancer
[12] = biological target: T1, Serine/threonine-protein kinase TAO2 (Homo sapiens) (UniProt Q9UL54); test: Inhibition of TAO2 in human HeLa cells lysate at 50 uM pre incubated for 15 mins followed by ATP acyl phosphate probe addition and measured after 10 mins by LC-MS/MS analysis relative to control; assay type: subcellular; conditions: time 25.0 min
T1 sequence (whole entry): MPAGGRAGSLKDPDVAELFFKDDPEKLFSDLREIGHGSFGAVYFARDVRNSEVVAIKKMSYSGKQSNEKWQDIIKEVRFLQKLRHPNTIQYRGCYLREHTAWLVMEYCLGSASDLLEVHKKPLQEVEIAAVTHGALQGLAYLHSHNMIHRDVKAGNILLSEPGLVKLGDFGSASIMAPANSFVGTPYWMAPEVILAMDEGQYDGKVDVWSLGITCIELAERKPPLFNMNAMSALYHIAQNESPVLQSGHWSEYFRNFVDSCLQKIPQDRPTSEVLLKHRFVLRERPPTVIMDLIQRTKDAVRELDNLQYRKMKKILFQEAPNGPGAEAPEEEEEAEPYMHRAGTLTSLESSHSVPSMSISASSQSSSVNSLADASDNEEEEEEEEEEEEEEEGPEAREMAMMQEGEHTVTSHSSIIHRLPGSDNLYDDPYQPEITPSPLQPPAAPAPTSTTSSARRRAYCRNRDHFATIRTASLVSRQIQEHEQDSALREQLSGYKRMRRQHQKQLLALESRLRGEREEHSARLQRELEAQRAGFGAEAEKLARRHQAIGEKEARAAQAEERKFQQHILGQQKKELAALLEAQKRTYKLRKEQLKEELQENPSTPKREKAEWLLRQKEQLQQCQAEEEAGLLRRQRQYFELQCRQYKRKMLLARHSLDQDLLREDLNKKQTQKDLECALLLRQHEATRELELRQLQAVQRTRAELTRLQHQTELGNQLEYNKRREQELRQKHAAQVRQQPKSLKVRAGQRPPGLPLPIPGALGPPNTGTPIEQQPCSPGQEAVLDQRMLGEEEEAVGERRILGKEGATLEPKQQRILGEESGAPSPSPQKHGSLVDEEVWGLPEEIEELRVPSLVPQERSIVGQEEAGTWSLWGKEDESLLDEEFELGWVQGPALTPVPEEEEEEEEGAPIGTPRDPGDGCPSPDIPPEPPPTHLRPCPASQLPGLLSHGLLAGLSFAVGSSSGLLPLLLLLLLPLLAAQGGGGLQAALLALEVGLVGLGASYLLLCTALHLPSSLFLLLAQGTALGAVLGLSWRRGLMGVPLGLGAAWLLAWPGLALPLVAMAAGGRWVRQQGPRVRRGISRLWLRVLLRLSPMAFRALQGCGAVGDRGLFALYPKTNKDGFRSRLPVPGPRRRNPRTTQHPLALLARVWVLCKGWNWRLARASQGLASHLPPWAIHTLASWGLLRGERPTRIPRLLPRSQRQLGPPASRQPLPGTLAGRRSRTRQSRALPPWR

[13] = biological target: Mitogen-activated protein kinase 14 (Homo sapiens, UniProt Q16539); test: Inhibition of P38alpha interaction site in human HeLa cells lysate at 10 uM pre incubated for 15 mins followed by ATP acyl phosphate probe addition and measured after 10 mins by LC-MS/MS analysis relative to control; assay type: subcellular; conditions: time 25.0 min
[14] = Inhibition of MST4/YSK1 in human HeLa cells lysate at 2 uM pre incubated for 15 mins followed by ATP acyl phosphate probe addition and measured after 10 mins by LC-MS/MS analysis relative to control; conditions: 25 min, condition cancer

Chain of Serine/threonine-protein kinase 10 (O94804 whole entry): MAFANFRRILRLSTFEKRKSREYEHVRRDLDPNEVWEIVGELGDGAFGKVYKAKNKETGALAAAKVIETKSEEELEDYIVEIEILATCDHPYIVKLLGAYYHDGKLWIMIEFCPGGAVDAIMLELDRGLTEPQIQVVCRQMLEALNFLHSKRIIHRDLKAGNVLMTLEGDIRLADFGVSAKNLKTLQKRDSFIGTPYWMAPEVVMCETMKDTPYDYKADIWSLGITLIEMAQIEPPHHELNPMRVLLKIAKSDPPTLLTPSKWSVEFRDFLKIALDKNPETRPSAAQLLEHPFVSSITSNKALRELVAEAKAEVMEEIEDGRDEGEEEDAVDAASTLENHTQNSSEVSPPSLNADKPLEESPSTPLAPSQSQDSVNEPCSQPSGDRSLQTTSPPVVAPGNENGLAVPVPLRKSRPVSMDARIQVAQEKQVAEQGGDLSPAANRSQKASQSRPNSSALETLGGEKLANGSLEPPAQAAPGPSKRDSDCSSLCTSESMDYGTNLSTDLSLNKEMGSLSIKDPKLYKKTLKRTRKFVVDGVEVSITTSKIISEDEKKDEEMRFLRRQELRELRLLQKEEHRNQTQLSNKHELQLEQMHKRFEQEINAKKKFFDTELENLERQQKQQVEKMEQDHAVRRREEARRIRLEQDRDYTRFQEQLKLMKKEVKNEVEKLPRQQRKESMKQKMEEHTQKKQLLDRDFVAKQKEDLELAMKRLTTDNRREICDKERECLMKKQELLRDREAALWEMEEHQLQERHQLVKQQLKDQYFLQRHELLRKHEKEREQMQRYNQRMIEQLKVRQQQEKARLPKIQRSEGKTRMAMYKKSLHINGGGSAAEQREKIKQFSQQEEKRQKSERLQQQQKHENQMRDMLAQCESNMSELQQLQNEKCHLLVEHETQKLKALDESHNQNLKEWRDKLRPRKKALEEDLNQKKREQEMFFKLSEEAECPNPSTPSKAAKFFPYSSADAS
Chain of Glycogen synthase kinase-3 beta (P49841 whole entry, canonical isoform): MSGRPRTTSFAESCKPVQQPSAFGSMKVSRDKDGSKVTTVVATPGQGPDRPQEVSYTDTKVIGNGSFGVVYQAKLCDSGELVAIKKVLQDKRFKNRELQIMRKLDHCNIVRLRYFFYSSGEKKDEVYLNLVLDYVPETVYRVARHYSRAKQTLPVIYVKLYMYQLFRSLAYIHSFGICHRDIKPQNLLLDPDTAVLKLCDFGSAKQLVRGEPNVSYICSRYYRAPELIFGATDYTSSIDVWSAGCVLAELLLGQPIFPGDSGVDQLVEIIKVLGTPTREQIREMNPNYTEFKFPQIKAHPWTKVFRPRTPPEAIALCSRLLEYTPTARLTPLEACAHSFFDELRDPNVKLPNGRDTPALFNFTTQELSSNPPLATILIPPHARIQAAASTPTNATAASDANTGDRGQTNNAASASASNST
Chain of Peripheral plasma membrane protein CASK (O14936 whole entry, the tested form may be a part): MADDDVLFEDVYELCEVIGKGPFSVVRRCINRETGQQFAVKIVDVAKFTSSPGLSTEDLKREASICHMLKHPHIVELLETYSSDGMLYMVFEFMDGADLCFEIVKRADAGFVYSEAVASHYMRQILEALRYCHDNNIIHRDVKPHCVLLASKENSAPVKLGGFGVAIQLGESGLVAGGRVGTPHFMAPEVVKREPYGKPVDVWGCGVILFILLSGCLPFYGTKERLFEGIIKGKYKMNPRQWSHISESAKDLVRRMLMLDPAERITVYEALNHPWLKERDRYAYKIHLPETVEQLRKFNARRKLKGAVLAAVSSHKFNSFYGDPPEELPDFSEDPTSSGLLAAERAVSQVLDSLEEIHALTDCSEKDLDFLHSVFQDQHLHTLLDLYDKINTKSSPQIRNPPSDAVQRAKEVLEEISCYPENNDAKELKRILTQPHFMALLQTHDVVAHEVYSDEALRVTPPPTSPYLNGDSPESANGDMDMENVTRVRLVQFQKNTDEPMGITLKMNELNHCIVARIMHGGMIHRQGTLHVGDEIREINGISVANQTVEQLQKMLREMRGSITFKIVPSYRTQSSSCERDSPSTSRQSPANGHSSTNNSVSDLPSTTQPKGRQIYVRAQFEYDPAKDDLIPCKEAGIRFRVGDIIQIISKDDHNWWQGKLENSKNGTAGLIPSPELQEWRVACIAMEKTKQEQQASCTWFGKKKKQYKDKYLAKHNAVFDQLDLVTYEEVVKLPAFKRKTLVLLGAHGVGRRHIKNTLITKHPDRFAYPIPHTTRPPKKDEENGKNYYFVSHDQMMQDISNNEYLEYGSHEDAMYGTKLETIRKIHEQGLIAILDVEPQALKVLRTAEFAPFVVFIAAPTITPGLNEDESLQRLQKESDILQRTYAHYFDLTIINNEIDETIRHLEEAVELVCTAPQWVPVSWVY
Chain of Protein kinase C zeta type (Q05513 whole entry): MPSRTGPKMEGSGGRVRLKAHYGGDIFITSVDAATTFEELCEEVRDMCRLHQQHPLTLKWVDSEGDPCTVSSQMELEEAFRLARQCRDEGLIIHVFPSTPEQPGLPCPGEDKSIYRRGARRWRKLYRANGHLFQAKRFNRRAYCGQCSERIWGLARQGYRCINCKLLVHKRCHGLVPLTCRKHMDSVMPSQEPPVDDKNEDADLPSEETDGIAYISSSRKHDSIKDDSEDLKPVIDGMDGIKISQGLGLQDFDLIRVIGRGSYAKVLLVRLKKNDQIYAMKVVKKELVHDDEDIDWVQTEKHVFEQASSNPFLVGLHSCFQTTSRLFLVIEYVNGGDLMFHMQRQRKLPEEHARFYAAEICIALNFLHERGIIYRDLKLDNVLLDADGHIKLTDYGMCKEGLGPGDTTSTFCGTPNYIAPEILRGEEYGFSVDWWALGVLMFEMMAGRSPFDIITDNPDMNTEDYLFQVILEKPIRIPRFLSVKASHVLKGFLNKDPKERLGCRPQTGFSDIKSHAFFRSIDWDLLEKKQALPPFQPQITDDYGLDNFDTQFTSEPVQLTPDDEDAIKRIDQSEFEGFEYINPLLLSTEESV
Chain of Mitogen-activated protein kinase 14 (Q16539 whole entry): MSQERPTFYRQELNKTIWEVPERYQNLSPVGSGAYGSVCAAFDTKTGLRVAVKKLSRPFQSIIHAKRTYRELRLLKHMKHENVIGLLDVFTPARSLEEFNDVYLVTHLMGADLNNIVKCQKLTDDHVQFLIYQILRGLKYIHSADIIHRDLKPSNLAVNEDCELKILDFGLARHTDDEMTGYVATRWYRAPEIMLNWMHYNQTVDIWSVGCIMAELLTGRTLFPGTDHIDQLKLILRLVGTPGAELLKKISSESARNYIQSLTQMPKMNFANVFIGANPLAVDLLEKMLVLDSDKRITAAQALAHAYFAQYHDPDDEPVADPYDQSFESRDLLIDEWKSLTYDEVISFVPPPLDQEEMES
Chain of STE20-related kinase adapter protein beta (Q9C0K7 whole entry, the tested form may be a part): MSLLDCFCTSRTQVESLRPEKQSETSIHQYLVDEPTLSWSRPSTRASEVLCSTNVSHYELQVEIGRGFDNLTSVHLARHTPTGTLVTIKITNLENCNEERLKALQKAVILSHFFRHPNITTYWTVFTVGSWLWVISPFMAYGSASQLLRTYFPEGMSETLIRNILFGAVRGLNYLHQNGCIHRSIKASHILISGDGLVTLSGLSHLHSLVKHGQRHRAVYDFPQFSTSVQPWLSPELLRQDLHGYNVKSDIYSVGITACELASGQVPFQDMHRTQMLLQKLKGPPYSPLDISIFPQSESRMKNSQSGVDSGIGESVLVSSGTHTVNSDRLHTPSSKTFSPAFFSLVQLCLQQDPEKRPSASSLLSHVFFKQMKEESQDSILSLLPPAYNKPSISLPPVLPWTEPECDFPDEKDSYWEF
Chain of Insulin-like growth factor 1 receptor (P08069 31-736 limits assumed): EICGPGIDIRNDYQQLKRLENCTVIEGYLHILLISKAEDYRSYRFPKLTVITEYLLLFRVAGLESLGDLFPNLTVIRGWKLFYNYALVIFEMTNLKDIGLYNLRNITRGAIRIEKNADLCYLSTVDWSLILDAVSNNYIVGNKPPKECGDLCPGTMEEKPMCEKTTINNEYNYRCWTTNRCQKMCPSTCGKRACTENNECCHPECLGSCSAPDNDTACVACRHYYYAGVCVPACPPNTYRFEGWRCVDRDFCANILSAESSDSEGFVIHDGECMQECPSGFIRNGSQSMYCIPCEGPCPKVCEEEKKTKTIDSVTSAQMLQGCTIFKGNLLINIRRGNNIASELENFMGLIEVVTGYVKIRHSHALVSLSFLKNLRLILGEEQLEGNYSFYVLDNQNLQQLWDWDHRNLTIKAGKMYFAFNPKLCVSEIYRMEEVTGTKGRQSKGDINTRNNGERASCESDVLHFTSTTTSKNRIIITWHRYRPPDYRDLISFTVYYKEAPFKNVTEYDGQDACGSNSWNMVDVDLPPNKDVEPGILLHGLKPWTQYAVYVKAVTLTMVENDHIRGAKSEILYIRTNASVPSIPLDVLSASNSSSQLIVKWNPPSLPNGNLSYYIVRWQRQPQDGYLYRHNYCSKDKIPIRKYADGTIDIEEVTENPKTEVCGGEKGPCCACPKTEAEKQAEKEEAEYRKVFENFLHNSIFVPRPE
Chain of Insulin-like growth factor 1 receptor (P08069 741-1367 limits assumed): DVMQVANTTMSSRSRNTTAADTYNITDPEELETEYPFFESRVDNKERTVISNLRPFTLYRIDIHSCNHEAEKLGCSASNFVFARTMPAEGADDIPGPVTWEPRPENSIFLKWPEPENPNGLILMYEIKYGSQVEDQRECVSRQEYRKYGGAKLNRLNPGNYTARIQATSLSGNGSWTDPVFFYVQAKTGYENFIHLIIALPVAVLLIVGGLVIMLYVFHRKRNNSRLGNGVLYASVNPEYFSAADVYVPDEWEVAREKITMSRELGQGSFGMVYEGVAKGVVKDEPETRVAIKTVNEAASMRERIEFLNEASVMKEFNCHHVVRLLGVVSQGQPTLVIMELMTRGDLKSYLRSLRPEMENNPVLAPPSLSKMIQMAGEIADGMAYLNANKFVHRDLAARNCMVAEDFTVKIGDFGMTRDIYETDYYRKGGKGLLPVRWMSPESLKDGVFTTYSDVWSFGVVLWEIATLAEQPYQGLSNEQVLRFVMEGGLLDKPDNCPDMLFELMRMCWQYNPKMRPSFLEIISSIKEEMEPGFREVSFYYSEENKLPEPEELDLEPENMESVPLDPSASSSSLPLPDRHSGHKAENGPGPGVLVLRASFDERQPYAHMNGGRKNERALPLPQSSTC

Q: With `CCOc1cc(N2CCC(O)CC2)ccc1Nc1ncc2c(n1)N(C)c1ccccc1C(=O)N2C` as the compound, how does the IC50 [1] read?
A: Its IC50 is greater than 50 µM.

Q: What about the IC50 [2] of the same compound?
A: Its IC50 is greater than 50 µM.

Q: What about the IC50 [3] of the same compound?
A: Its IC50 is greater than 50 µM.

Q: And the IC50 [4]?
A: The IC50 was greater than 50 µM.

Q: And the IC50 [5]?
A: Its IC50 is greater than 50 µM.

Q: What about the IC50 [6] of the same compound?
A: Its IC50 is greater than 50 µM.

Q: And the IC50 [7]?
A: Its IC50 is greater than 50 µM.

Q: What about the IC50 [8] of the same compound?
A: The IC50 was greater than 50 µM.

Q: And the IC50 [9]?
A: The IC50 was greater than 50 µM.

Q: And the inhibition at 10 µM [10]?
A: The inhibition at 10 µM was -0.9%.

Q: What about the inhibition at 2 µM [11] of the same compound?
A: Its inhibition at 2 µM is 23.1%.

Q: And the inhibition [12]?
A: Its inhibition is 6.6%.

Q: And the inhibition [13]?
A: The inhibition was 17.4%.

Q: What about the inhibition at 2 µM [14] of the same compound?
A: Its inhibition at 2 µM is -6.9%.
